Screening results (PubChem)
Ba/F3 V617F tox – reduced viability of JAK2V617F-dependent Ba/F3 cells, primary screen, JAK2V617F inhibitor project, cell-based, Ba/F3 EpoR-JAK2V617F, luminescence | AID 1446, 2008 | ATP luminescence | inhibition, % at 5.6 µM | 1.1% of 220,000 active;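 active means inhibition above the campaign mean plus 3 SD over all tested compounds, cut at about 24% in these data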;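 further: cytokine-independent growth of Ba/F3 cells driven by EpoR plus mutant JAK2; 0% = DMSO-treated cells and 100% = JAK inhibitor I control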
APP 5UTR inh – inhibitors of APP translation via 5'UTR reporter, primary screen, APP 5'UTR luciferase, SH-SY5Y cells | 0.82% of 190,000 active | inhibition, % at 2 µM | SH-SY5Y APP 5'UTR-luciferase reporter, luminescence;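 active means inhibition above a set limit, derived from the sample mean plus 3 SD, cut at about 45% in these data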
MT stabilize HCS – microtubule stabilizers in HeLa cells, primary screen, imaging, high-content imaging | % tubulin-high responders, % at 10 µM | 0.83% of 200,000 active | HeLa tubulin immunostaining HCS, 24 h; share of cells brighter than vehicle mean+2SD | AID 2205, 2009;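 active means plate Z-score above 3 for both tubulin-high and condensed-nucleus cell shares, with cell loss under 80%, at 10 µM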;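 further: anti alpha tubulin signal scored within the nucleus-defined area of each cell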
IEC-6 tox – cytotoxicity in IEC-6 intestinal epithelial cells, primary screen, cytotoxicity control for KLF5 inhibitor project, cell-based, luminescence; IEC-6 cytotoxicity, luminescence viability; 0.78% of 290,000 active; inhibition, % at 5 µM;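 further: 0% = plate median of test compound wells and 100% = cytotoxic reference compound wells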
BaF3 parental – parental Ba/F3 cell viability inhibition, counter-screen for JAK2V617F inhibitor project, murine pro-B, CellTiter-Glo luminescence; CellTiter-Glo ATP luminescence; inhibition, % at 5.6 µM; 1.1% of 220,000 active; AID 1486, 2009;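 active means inhibition above a per-campaign cutoff, the mean inhibition of all tested compounds plus 3 SD, cut at about 27% in these data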;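 further: 0% = DMSO wells and 100% = JAK Inhibitor I control wells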
bCat nuc transl – modulators of beta-catenin nuclear translocation, primary screen, imaging, HeLa cells, immunofluorescence, high-content. nuclear translocation activity, % at 5 µM. 0.3% of 190,000 active. AID 1665, 2009;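 active means nuclear translocation activity above 50% at 5 µM, with a well cell count of 50 or more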;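 further: per-cell ratio of nuclear to cytoplasmic median beta-catenin stain intensity; plate controls were DMSO negative control for no effect and GSK-3 inhibitor IX positive control for full effect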
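test system = HeLa cells, endogenous beta-catenin | dosing = single 5 µM dose plus 0.02–20 µM confirmation series | times = compound treatment 24 h, 37°C, 5% CO2 | technique = beta-catenin immunofluorescence imaging with DAPI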
IEC-6 tox confirm – cytotoxic compounds in IEC-6 epithelial cells, confirmation, cytotoxicity control, cell-based, luminescence; shares compounds with IEC-6 tox; 63% of 1,900 active; inhibition, % at 5 µM; IEC-6 rat intestinal epithelial viability; AID 1907, 2009;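 further: 0% = vehicle and 100% = reference cytotoxic drug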
* marks the source's active call; other numbers are inactive results; . = not tested or not shown. This is a sample that favours compounds with a hit; in the whole collection about 2.2% have one here. Unless noted, no stated cut-off is given here; in the data, active means inhibition above about 22%; inactive means the rest.

SMILES | Ba/F3 V617F tox | APP 5UTR inh | MT stabilize HCS | IEC-6 tox | BaF3 parental | bCat nuc transl | IEC-6 tox confirm
COC(=O)c1ccc(NS(=O)(=O)c2cc(-c3cc(C)no3)ccc2OC)cc1 | . | . | . | 63* | . | . | 40*
COc1ccc(-[n+]2c(C)cc(/C=C3\Sc4ccccc4N3C)cc2C)cc1 | 101* | 83* | 24 | 32* | 97* | 12 | 65*
Cc1cccc(N2C(=O)C(O)=C(C(=O)c3cccs3)C2c2ccc(Cl)cc2)n1 (centres undefined) | -4 | . | . | -1 | 2 | 0 | .
Nc1c(-c2ccc(Cl)cc2)cnc2c(-c3ccc(F)cc3)cnn12 | . | . | . | -4 | . | . | .
CC1c2cc3c(cc2CCN1C(=O)c1ccc(Br)cc1)OCCCO3 (centres undefined) | . | . | . | 39* | . | . | 37*
Cc1nc2c(-c3ccccc3)c(C)nn2c(C)c1CCC(=O)O | 0 | -2 | 4 | 3 | 4 | 0 | .
O=C(NC(Nc1nc2ccc([N+](=O)[O-])cc2s1)(C(F)(F)F)C(F)(F)F)c1ccccc1Cl | 100* | 66* | 3 | 76* | 81* | 8 | 97*
COc1ccc(C(=O)c2ccc(N(C)C)cc2)c2ccccc12 | 77* | 92* | 11 | 78* | 78* | -2 | 58*
O=C(Nc1ccc(Br)cn1)c1ccc(Br)s1 | . | . | . | 28* | . | . | 2
O=C(O)c1ccccc1NC(=O)c1ccccc1Nc1ccccc1 | . | . | . | 35* | . | . | 11
Cc1ccc(C)c(Nc2cc(C)nc(-c3ccccc3O)n2)c1 | . | . | . | 48* | . | . | 27*
O=C(/C=C/c1ccco1)Nc1ccccn1 | 63* | -73 | 17 | 28* | 56* | 45 | 58*
COc1cc(/C=C2/CC/C(=C/c3ccc(O)c(OC)c3)C2=O)ccc1O | -4 | . | . | -2 | 0 | 45 | .
Cc1nn(CC2CC2)c(=O)n1-c1ccc(Oc2ccccc2)cc1 | 1 | -14 | 2 | 0 | 10 | -2 | .
Cc1ccc(CONC(=O)c2ccc(OC(F)F)cc2)cc1 | 3 | 4 | 2 | 6 | 11 | -4 | .
O=C(C[n+]1cc[nH]c1)c1ccc(Cl)cc1 | . | . | . | 0 | . | . | .
COc1ccccc1-c1cc(C(=O)NC2CCN(C)CC2)c2ccc(Cl)c(C)c2n1 | . | . | . | 30* | . | . | -3
CC1(C)C2CC=C(/C=N/NC(=S)Nc3cccnc3)C1C2 (centres undefined) | -2 | -18 | 11 | -6 | 4 | 1 | .
COc1ccc(OCc2cc(-c3ccc(Cl)cc3)no2)cc1 | -1 | 6 | 2 | 2 | 0 | -1 | .
COc1cc(CCC(=O)Nc2nnc(C)s2)cc(OC)c1OC | . | . | . | 48* | . | . | 35*
CCc1c(C)sc(NC(=O)C2CC(c3c(F)cccc3Cl)=NO2)c1C#N (centres undefined) | . | . | . | -5 | . | . | .
CCC(C)NCCOCCOc1ccc(Cl)c2ccccc12 (centres undefined) | 5 | -4 | 7 | 34* | 1 | 1 | 15
Cc1ccccc1-n1c(=O)n(Cc2ccco2)c(=O)c2[nH]cnc21 | . | . | . | -8 | . | . | .
COc1ccc(N2C(=O)C(C)C(Cc3ccc(C)cc3)C2=O)cc1 (centres undefined) | . | . | . | -2 | . | . | .
O=C1CC(=O)Nc2cc(S(=O)(=O)Nc3ccc(Cl)c(C(F)(F)F)c3)ccc2N1 | . | . | . | -2 | . | . | .
SMILES | Ba/F3 V617F tox | APP 5UTR inh | MT stabilize HCS | IEC-6 tox | BaF3 parental | bCat nuc transl | IEC-6 tox confirm
COc1c(Cl)cnn(-c2ccc(C)cc2)c1=O | 6 | 13 | 2 | -5 | 10 | -5 | .
CSc1nc(N(C)NC(=O)c2ccccc2)c2ccccc2n1 | 69* | 96* | 33* | 78* | 69* | 54* | 55*
Cc1ccc(C)c(OCC(O)CN2CCC(Cc3ccccc3)CC2)c1 (centres undefined) | . | . | . | 4 | . | . | .
CN(C)c1ccc(-c2nn3c(-c4ccccc4Cl)nnc3s2)cc1 | 9 | 90* | 29* | 35* | 13 | 78* | 57*
O=C(Cc1c(F)cccc1Cl)NNC(=O)Nc1ccc2c(c1)OCO2 | . | . | . | -7 | . | . | .
NS(=O)(=O)c1ccc(CNC(=S)NCc2ccc(F)cc2)cc1 | . | . | . | 4 | . | . | .
CCc1nnc(NC(=O)c2ccc(S(=O)(=O)N(CC)Cc3ccccc3)cc2)o1 | 0 | 15 | 2 | 26* | 6 | 2 | 2
COc1cc(/C=N/NC(=O)c2ccccn2)ccc1OC(=O)c1cccs1 | . | . | . | 0 | . | . | .
Cc1cc(C(=O)Cn2ncc(Cl)c(Cl)c2=O)c(C)n1CC(F)(F)F | 44* | 75* | 3 | 100* | 79* | -4 | 19
CN(/N=C/c1cc(Cl)ccc1O)C1=NS(=O)(=O)c2ccccc21 | . | . | . | 4 | . | . | .
O=C(C1=NN[C@@H]2C(=O)N(c3ccccc3C(F)(F)F)C(=O)[C@H]12)c1ccc2ccccc2n1 | 76* | -14 | 5 | 71* | 54* | -1 | 3
CC(C)N1CCc2c(sc(NC(=O)c3ccc4ccccc4c3)c2C(N)=O)C1 | . | . | . | 18 | . | . | .
COc1cc(C(=O)NCCOc2cc(C)cc(C)c2)cc(OC)c1OC | . | . | . | 62* | . | . | 42*
O=C(N/N=C/c1ccccc1)C(=O)N/N=C/c1ccccc1 | . | . | . | -4 | . | . | .
CC(C)OCCCNC(=O)c1ccc2c(c1)NC(=O)c1ccccc1S2 | . | . | . | -1 | . | . | .
CC(=O)N1CCOc2ccc(S(=O)(=O)N(C)c3ccc(C)cc3)cc21 | . | . | . | -15 | . | . | .
O=c1[nH]c(/C=C/c2ccccc2F)nc2ccccc12 | . | . | . | 79* | . | . | 63*
Cc1ccc(S(=O)(=O)Nc2ccc3c(c2)OCCO3)cc1 | 0 | -6 | 7 | -4 | 4 | -1 | .
COc1ccc(C(=O)N/N=C(\C)c2ccccn2)cc1OC | . | . | . | 40* | . | . | 99*
COc1ccc(C(=O)/C(=C\c2ccco2)N2C=CC=CC2=C(C#N)C#N)cc1 | 99* | 84* | 12 | 83* | 100* | -1 | 62*
O=C(N/N=C(\c1ccccc1)c1ccccn1)c1ccccc1Cl | . | . | . | 95* | . | . | 58*
